Values after ≈ are worked out from the molar mass of the structure shown.

Our source for the Activity and IC50 values is ChEMBL document CHEMBL1156126, “Synthesis of some new pyrazolo[3,4-d]pyrimidine derivatives of expected anticancer and radioprotective activity” (Eur J Med Chem, 2010).

A short description of test [1]: Antitumor activity against mouse EAC assessed as non viable cells at 100 ug/ml after 2 hrs by trypan blue exclusion assay. The class given is functional, Ehrlich. The method in brief:
(§1)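 EAC cells aspirated from ascitic fluid of preinoculated mice (line maintained by weekly i.p. transplantation), suspended in saline at 2.5×10⁶/ml. Compounds dissolved in DMSO:saline 0.7:0.3 at 1, 0.75, 0.5, 0.25 mg/ml stocks; 0.1 ml added to 0.8 ml saline plus 0.1 ml cells. Incubation 37 °C, 2 h; non-viable cells counted by trypan blue exclusion. IC50 taken from survival-versus-concentration curve.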

Test [2] is described as follows: Antitumor activity against mouse EAC assessed as non viable cells at 75 ug/ml after 2 hrs by trypan blue exclusion assay. The test is classed as functional, Ehrlich. A digest of the protocol:
as §1

Test [3] is described as follows: Antitumor activity against mouse EAC assessed as non viable cells at 50 ug/ml after 2 hrs by trypan blue exclusion assay. The class given is functional, Ehrlich. The method in brief: as §1
Test [4] in a line: Antitumor activity against mouse EAC assessed as non viable cells at 25 ug/ml after 2 hrs by trypan blue exclusion assay. The test is classed as functional, Ehrlich. A digest of the protocol:
as §1

A short description of test [5]: Antitumor activity against mouse EAC after 2 hrs by trypan blue exclusion assay. The conditions noted are these: Ehrlich. The class given is functional, cell-based. The method in brief:
as §1

Test [6] has as its system Mus musculus. The test can be described thus: Radioprotective activity in 6Gy gamma irradiated Swiss albino mouse assessed as reduction in gamma irradiation-inhibited blood glutathione content at 150 mg/kg, ip administered as 3 doses in alternative days up to 7 days pretreated 30 mins before gamma-irradiation relative to control. The class given is functional. Also on record: scale not given: the % may be the effect or the level left. The conditions noted are these: route intraperitoneal.

The subject of test [7] is Mus musculus. In words: Radioprotective activity in 6 Gy gamma irradiated Swiss albino mouse assessed as change blood superoxide dismutase activity at 150 mg/kg, ip administered as 3 doses in alternative days up to 7 days relative to control. The class given is functional. The conditions noted are these: route intraperitoneal.
The subject of test [8] is Mus musculus. In words: Radioprotective activity in 6 Gy gamma irradiated Swiss albino mouse assessed as change in gamma irradiation-induced blood superoxide dismutase activity at 150 mg/kg, ip administered as 3 doses in alternative days up to 7 days pretreated 30 mins before gamma-irradiation relative to control. To be noted: route intraperitoneal. The test is classed as functional.

Test [9] concerns Mus musculus. The test can be described thus: Radioprotective activity in 6Gy gamma irradiated Swiss albino mouse assessed as reduction in lipid peroxidation at 150 mg/kg, ip administered as 3 doses in alternative days up to 7 days relative to control. The test is classed as functional. Also on record: scale not given: the % may be the effect or the level left. The conditions noted are these: route intraperitoneal.

The subject of test [10] is Mus musculus. In words: Radioprotective activity in 6Gy gamma irradiated Swiss albino mouse assessed as reduction in gamma irradiation-induced lipid peroxidation at 150 mg/kg, ip administered as 3 doses in alternative days up to 7 days pretreated 30 mins before gamma-irradiation relative to control. The class given is functional. To be noted: route intraperitoneal. Also on record: scale not given: the % may be the effect or the level left.

Test [11] relates to Mus musculus. The test can be described thus: Radioprotective activity in 6Gy gamma irradiated Swiss albino mouse assessed as survival at 150 mg/kg, ip administered as 3 doses in alternative days up to 7 days relative to control. To be noted: route intraperitoneal. The test is classed as functional. A digest of the protocol: (§2)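 Female Swiss albino mice (25–30 g), 10 per group. Test agent was suspended in carboxymethylcellulose and given ip every other day, 3 injections over 7 days, each 30 min before whole-body gamma irradiation (Cs-137, 6 Gy, 0.86 Gy/min). Groups were untreated, CMC, radiation-only and drug-only. Survival is the percentage of animals alive 7 days after the radiation dose.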

Test [12] relates to Mus musculus. The test can be described thus: Radioprotective activity in 6Gy gamma irradiated Swiss albino mouse assessed as […] at 150 mg/kg, ip administered as 3 doses in alternative days up to 7 days pretreated 30 mins before gamma-irradiation relative to control. The test is classed as functional. To be noted: route intraperitoneal. The method in brief: as §2

The subject of test [13] is Mus musculus. The test can be described thus: Radioprotective activity in 6Gy gamma irradiated Swiss albino mouse assessed as increase in blood glutathione content at 150 mg/kg, ip administered as 3 doses in alternative days up to 7 days relative to control. The conditions noted are these: route intraperitoneal.

The term IC50 denotes the concentration at which inhibition is half-maximal. On to `Nn1c(=O)[nH]c2c(cnn2-c2ccccc2)c1=O`, for which the Activity stood at 50% in [1], 30% in test [2], 20% in test [3] and 10% in test [4]. In addition, in test [5], the IC50 was found to be 100 µg/mL (≈ 411 µM).
In the case of `O=c1c2cnn(-c3ccccc3)c2ncn1Cc1ccccc1`, the Activity is 80% in [1], 20% in test [2], 10% in [3] and 10% in [4]. The molecule further gave an IC50 in test [5] of 90 µg/mL (≈ 298 µM).
Take `Nn1cnc2c(cnn2-c2ccccc2)c1=S`: the Activity in [1] is 10%; in test [2], 10%; in [3], 10%; in [4] it was 10%; in the test with Mus musculus [6], 9.63%; with Mus musculus [7] it was -2.04%. Further, the Activity in the test on Mus musculus [8] was -9.3%; in the test on Mus musculus [9], 5.33%; with Mus musculus [10], -6.19%; in the test with Mus musculus [11], 100%; in the test on Mus musculus [12], 100%; in the test with Mus musculus [13] it was 4.95%. In addition, in [5], the IC50 is more than 100 µg/mL.
As to `O=c1c2cnn(-c3ccccc3)c2nc2ocnn12`, the Activity in [1] is on record as 0%; in test [2], 0%; in test [3], 0%; in test [4], 10%. In addition, the IC50 in [5] was more than 100 µg/mL.
Consider `O=c1c2cnn(-c3ccccc3)c2nc2[nH]c3ccccc3n12`, for which the Activity in test [1] is recorded as 0%; in [2], 0%; in [3], 0%; in [4] it was 10%. Also, the IC50 in test [5] is more than 100 µg/mL.
Take `S=c1nc2c3cnn(-c4ccccc4)c3ncn2[nH]1`: the Activity came to 30% in [1], 10% in test [2], 10% in test [3] and 10% in test [4]. In addition, the IC50 in test [5] was more than 100 µg/mL.
`O=C1/C(=C/c2ccccc2)N=C(c2ccccc2)N1n1cnc2c(cnn2-c2ccccc2)c1=O`: the Activity worked out at 0% in test [1], 0% in test [2], 0% in test [3] and 10% in test [4]. The molecule further displayed an IC50 in [5] of more than 100 µg/mL.
In the case of `O=c1oc2nc3c(cnn3-c3ccccc3)c(=O)n2c2ccccc12`, the Activity is listed as 30% in test [1], 30% in test [2], 10% in test [3] and 10% in test [4]. In addition, in [5], the IC50 is more than 100 µg/mL.
For the molecule `CSC(=NS(=O)(=O)c1ccc(Nc2nn3c(=O)c4cnn(-c5ccccc5)c4nc3o2)cc1)SC`, the Activity in [1] was found to be 20%; in test [2], 10%; in [3], 10%; in test [4], 10%. This molecule showed an IC50 in [5] of more than 100 µg/mL.
With `COc1cccc2c1C(=O)c1c(O)c3c(c(O)c1C2=O)C[C@@](O)(C(=O)CO)C[C@@H]3O[C@H]1C[C@H](N)[C@H](O)[C@H](C)O1` [DOXORUBICIN], the Activity came out at 100% in test [1], 75% in test [2], 55% in test [3] and 20% in test [4]. Moreover, half-maximal inhibition in [5] (IC50) was put at 52 µg/mL (≈ 95.7 µM).
